Active and inactive are the calls of the source. The rule behind the calls is not given here. Residues, ends and D or L forms follow the SMILES beside them.
Columns and labels:
[1] = target: T1, Prostaglandin G/H synthase 2 (Homo sapiens, UniProt P35354); assay: Inhibition of human recombinant COX2 assessed as reduction in PGH2-derived PGF2alpha using arachidonic acid as substrate preincubated for 10 mins followed by substrate addition measured after 2 mins by enzyme immunoassay
T1 sequence (P35354 whole entry): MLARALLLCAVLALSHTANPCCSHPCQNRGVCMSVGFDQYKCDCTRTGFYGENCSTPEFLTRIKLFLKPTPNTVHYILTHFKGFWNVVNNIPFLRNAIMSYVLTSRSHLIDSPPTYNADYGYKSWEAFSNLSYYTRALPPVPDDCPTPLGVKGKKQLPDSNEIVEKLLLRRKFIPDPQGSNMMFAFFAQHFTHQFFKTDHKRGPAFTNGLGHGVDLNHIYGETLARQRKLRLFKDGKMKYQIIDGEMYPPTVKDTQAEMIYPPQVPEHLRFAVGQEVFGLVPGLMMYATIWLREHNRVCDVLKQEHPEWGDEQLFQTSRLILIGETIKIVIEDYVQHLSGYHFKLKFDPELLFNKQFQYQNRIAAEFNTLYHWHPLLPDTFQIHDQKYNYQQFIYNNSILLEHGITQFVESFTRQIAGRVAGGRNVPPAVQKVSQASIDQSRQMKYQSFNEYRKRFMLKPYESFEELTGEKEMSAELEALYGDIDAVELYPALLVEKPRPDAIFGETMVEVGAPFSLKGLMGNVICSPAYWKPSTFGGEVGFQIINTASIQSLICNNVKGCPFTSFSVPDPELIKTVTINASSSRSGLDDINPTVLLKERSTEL

Mus musculus [2] = assay: Analgesic activity in Swiss albino mouse assessed as reduction in capsaicin-induced paw licking at 5 to 10 mg/kg, ip dosed 30 mins before capsaicin injection measured for 10 mins in presence of voltage-gated sodium channel opener veratrine pre-treated 30 mins before compound dosing; assay type: functional, organism-based
Summary of the method: (§1)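 Mice of either sex (25-35 g), 5 per group. The modulator is given 30 min before the test compound, and capsaicin 30 min after that: substance P 10 µg/kg, L-arginine 40 mg/kg, L-NAME 20 mg/kg, veratrine 125 µg/kg, A23187 20 µg/kg, glipizide 30 µg/kg. Capsaicin is 1.6 μg in 20 μL intraplantar. Paw lickings are counted for 10 min.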

Mus musculus [3] = assay: Analgesic activity in Swiss albino mouse assessed as reduction in capsaicin-induced paw licking at 5 to 10 mg/kg, ip dosed 30 mins before capsaicin injection measured for 10 mins in presence of […] A23187 pre-treated 30 mins before compound dosing; assay type: functional, organism-based; summary of the method: as §1
Mus musculus [4] = assay: Analgesic activity in Swiss albino mouse assessed as reduction in capsaicin-induced paw licking at 5 to 10 mg/kg, ip dosed 30 mins before capsaicin injection measured for 10 mins in presence of nitric oxide precursor L-arginine pre-treated 30 mins before compound dosing; assay type: functional, organism-based; summary of the method: as §1
[5] = target: T2, Prostaglandin G/H synthase 2 (Homo sapiens) (UniProt P35354); assay: Binding affinity to COX2 (unknown origin) at 100 uM by isothermal titration calorimetry
T2 sequence (whole entry): T1 sequence (P35354 whole entry)
Summary of the method: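 Isothermal titration calorimetry in HEPES buffer, pH 7.4. The ligand stock is 100 μM in ethanol/HEPES (1:99). The syringe is stirred at 500 rpm and delivers 19 injections of 2 μL into the enzyme-containing cell at 120 s intervals. Heats from buffer-only control titrations are subtracted. The fit gives Ka, ΔH and ΔS. Run in triplicate.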

Mus musculus [6] = assay: Analgesic activity in Swiss albino mouse assessed as reduction in formalin-induced paw flinches in inflammatory phase at 5 mg/kg, ip dosed 30 mins before formalin injection measured after 15 to 30 mins; assay type: functional, organism-based
Summary of the method: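 Swiss albino mice of either sex (25-35 g). 20 μL of 2% formalin is injected into the plantar surface of the right hind paw 30 min after treatment. Hind paw flinches are counted for the neurogenic phase (0-5 min) and the inflammatory phase (15-30 min). Results are given as mean ± SEM.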

For COC(=O)[C@H](CC(C)C)NC(=O)[C@H](Cc1ccccc1)NC(=O)CNC(=O)CN (H-GGFL-OMe), the IC50 [1] was 60 nM, the Activity (Mus musculus [2]) was “Active” and the Activity (Mus musculus [3]) was “Active”. For the same molecule, the Activity (Mus musculus [4]) was “inactive”, the Ka [5] was 6.1 ×10⁴ /M and the Activity (Mus musculus [6]) was “Active”.
